These results are taken from ChEMBL document CHEMBL3259707, “Design and synthesis of human ABCB1 (P-glycoprotein) inhibitors by peptide coupling of diverse chemical scaffolds on carboxyl and amino termini of (S)-valine-derived thiazole amino acid” (J Med Chem, 2014).

In general, IC50 refers to the concentration at which inhibition is half-maximal. The term EC50 denotes the concentration at which the effect is half-maximal.

The target in data set [1] is T1, ATP-dependent translocase ABCB1 (Homo sapiens, UniProt P08183). The experiment in a line: Reversal of Pgp-1-mediated multidrug resistance in human HEK293 cells assessed as potentiation of paclitaxel cytotoxicity at 10 uM treated for 2 hrs prior to paclitaxel challenge measured after 72 hrs by MTT assay relative to paclitaxel alone-treated control. Format: cell-based. To be noted: hek293, 72 h. In outline: (§1)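 Cells seeded at 5000–6000/well, attached 24 h at 37 °C, 5% CO2, then preincubated 2 h ± reversal agent before paclitaxel dilutions; after 72 h, MTT (4 mg/mL) 4 h, formazan dissolved in DMSO, absorbance 570 nm. Paclitaxel IC50 from killing curves; fold-resistance = IC50 divided by parental paclitaxel IC50. Four independent experiments in triplicate. HEK lines kept with G418 (2 mg/mL).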
(In general: Formazan colour is commonly taken as a measure of viable cells.)

The nature of data set [2]: Retention time of the compound by HPLC analysis. Format: physicochemical. In outline:
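Reverse-phase C18 HPLC, isocratic acetonitrile/water 60:40, 1.0 mL/min, UV 254 nm; purity from major-peak area.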

In data set [3] the target is T1, ATP-dependent translocase ABCB1. The experiment in a line: Inhibition of human wild type P-gp expressed in BacMam virus infected human HeLa cells assessed as calcein-AM accumulation after 10 mins by flow cytometry. Format: cell-based. The essentials: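 HeLa cells transduced with BacMam WT-P-gp (10–15 particles/cell); 10 mM butyric acid added after 3–4 h, grown overnight at 37 °C. Trypsinized cells exposed to compound, then 0.5 μM calcein-AM for 10 min at 37 °C in the dark. […] Two independent experiments in triplicate, ± SD.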

Data set [4] has the same target. In words: Stimulation of ATPase activity of ABCB1 (unknown origin) expressed in High Five insect cell membrane assessed as ATP hydrolysis. The essentials:
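Vanadate-sensitive ATPase of P-gp in crude High Five membranes (10 μg protein/100 μL). Compound 0–10 μM, with and without 0.3 mM sodium orthovanadate, in ATPase assay buffer. […] Three independent experiments in duplicate, mean ± SEM.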

Data set [5] has the same target. In words: Reversal of Pgp-1-mediated multidrug resistance in human SW620 cells assessed as potentiation of paclitaxel cytotoxicity at 1 uM treated for 2 hrs prior to paclitaxel challenge measured after 72 hrs by MTT assay relative to paclitaxel alone-treated control. The class given is cell-based. To be noted: sw-620, 72 h. In outline:
(§2)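 MTT reversal assay. Cells seeded 5000–6000/well and attached 24 h; modulator added 2 h before graded paclitaxel; 72 h at 37 °C; MTT 4 h, DMSO solubilisation, A570. Paclitaxel IC50 taken from killing curves. Fold-resistance = paclitaxel IC50 (± modulator) ÷ paclitaxel IC50 in parental SW620 or HEK293. Four independent experiments in triplicate, mean ± SEM. Cells drug-free >2 weeks beforehand.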

The target is the same in data set [6]. The experiment in a line: Reversal of Pgp-1-mediated multidrug resistance in human SW620/Ad300 cells overexpressing ABCB1 assessed as potentiation of paclitaxel cytotoxicity at 3 uM treated for 2 hrs prior to paclitaxel challenge measured after 72 hrs by MTT assay relative to paclitaxel alone-treated control. Format: cell-based. To be noted: sw-620, 72 h. The essentials:
as §2

The target is the same in data set [7]. In words: Reversal of Pgp-1-mediated multidrug resistance in human HEK293 cells overexpressing human ABCB1 assessed as potentiation of paclitaxel cytotoxicity at 3 uM treated for 2 hrs prior to paclitaxel challenge measured after 72 hrs by MTT assay relative to paclitaxel alone-treated control. Format: cell-based. To be noted: hek293, 72 h. The essentials:
as §2

For data set [8] the target is unchanged. The experiment in a line: Stimulation of ATPase activity of ABCB1 (unknown origin) expressed in High Five insect cell membrane assessed as ATP hydrolysis at >2.5 uM relative to control.
Data set [9] shares this target. The experiment in a line: Stimulation of ATPase activity of ABCB1 (unknown origin) expressed in High Five insect cell membrane assessed as ATP hydrolysis at 0.5 to 2.5 uM relative to control.
Data set [10] is described as follows: Cytotoxicity against human SW620/Ad300 cells overexpressing ABCB1 assessed as cell survival at 10 uM by MTT assay. To be noted: SW620/Ad300 cells that overexpress ABCB1, read-out: Activity. Format: ADME, cell-based, SW-620. The essentials: (§3)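 Cells seeded at 5000–6000 per well in triplicate, attached 24 h at 37 °C, 5% CO2, then exposed to compound for 72 h. MTT (4 mg/mL) added for 4 h, formazan dissolved in DMSO, absorbance read at 570 nm. Four independent experiments. HEK/ABCB1 and HEK293 kept in DMEM with G418 (2 mg/mL). All lines drug-free for over 2 weeks beforehand.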

The target of data set [11] is T1, ATP-dependent translocase ABCB1. The experiment in a line: Reversal of Pgp-1-mediated multidrug resistance in human SW620 cells assessed as potentiation of paclitaxel cytotoxicity at 10 uM treated for 2 hrs prior to paclitaxel challenge measured after 72 hrs by MTT assay relative to paclitaxel alone-treated control. The class given is cell-based. To be noted: sw-620, 72 h. In outline:
as §1

For data set [12] the target is unchanged. In words: Reversal of Pgp-1-mediated multidrug resistance in human HEK293 cells assessed as potentiation of paclitaxel cytotoxicity at 3 uM treated for 2 hrs prior to paclitaxel challenge measured after 72 hrs by MTT assay relative to paclitaxel alone-treated control. Format: cell-based. To be noted: hek293, 72 h. In outline: as §2
Data set [13] can be described thus: Cytotoxicity against human HEK293 cells overexpressing human ABCB1 assessed as cell survival at 10 uM by MTT assay. To be noted: HEK293 cells that overexpress human ABCB1, read-out: Activity. The class given is ADME, cell-based. In outline: as §3
Data set [14] can be described thus: Cytotoxicity against human HEK293 cells assessed as cell survival at 10 uM by MTT assay. To be noted: read-out: Activity. The class given is cell-based. In outline: as §3
In data set [15] the target is T1, ATP-dependent translocase ABCB1. The experiment in a line: Reversal of Pgp-1-mediated multidrug resistance in human SW620/Ad300 cells overexpressing ABCB1 assessed as potentiation of paclitaxel cytotoxicity at 10 uM treated for 2 hrs prior to paclitaxel challenge measured after 72 hrs by MTT assay relative to paclitaxel alone-treated control. To be noted: sw-620, 72 h. Format: cell-based. The essentials: as §1

Data set [16] can be described thus: Cytotoxicity against human SW620 cells assessed as cell survival at 10 uM by MTT assay. To be noted: read-out: Activity. The class given is cell-based, SW-620. The essentials:
as §3

In data set [17] the target is T1, ATP-dependent translocase ABCB1. In words: Reversal of Pgp-1-mediated multidrug resistance in human SW620/Ad300 cells overexpressing ABCB1 assessed as potentiation of paclitaxel cytotoxicity at 1 uM treated for 2 hrs prior to paclitaxel challenge measured after 72 hrs by MTT assay relative to paclitaxel alone-treated control. Format: cell-based. To be noted: sw-620, 72 h. In outline:
as §2

Data set [18] shares this target. The experiment in a line: Reversal of Pgp-1-mediated multidrug resistance in human SW620 cells assessed as potentiation of paclitaxel cytotoxicity at 3 uM treated for 2 hrs prior to paclitaxel challenge measured after 72 hrs by MTT assay relative to paclitaxel alone-treated control. The class given is cell-based. To be noted: sw-620, 72 h. In outline: as §2
Data set [19] shares this target. The experiment in a line: Reversal of Pgp-1-mediated multidrug resistance in human HEK293 cells overexpressing human ABCB1 assessed as potentiation of paclitaxel cytotoxicity at 10 uM treated for 2 hrs prior to paclitaxel challenge measured after 72 hrs by MTT assay relative to paclitaxel alone-treated control. Format: cell-based. To be noted: hek293, 72 h. The essentials: as §1

The target is the same in data set [20]. The experiment in a line: Displacement of […] from ABCB1 (unknown origin) expressed in High Five insect cell membrane at >5 uM preincubated for 10 mins by autoradiography. To be noted: for inhibition (INH): human. In outline:
(§4)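 Compound 0–20 μM, 10 min at 37 °C. Then [125I]-IAAP (2200 Ci/mmol; 4–6 nM) added for 5 min under minimal light. UV 365 nm for 10 min, labeling read by autoradiography. Two independent experiments; curve fitted by one-phase decay.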
(Loss of bound radioactivity is the signal in a displacement assay; it reports binding, not function.)

The target is the same in data set [21]. In words: Reversal of Pgp-1-mediated multidrug resistance in human HEK293 cells assessed as potentiation of paclitaxel cytotoxicity at 1 uM treated for 2 hrs prior to paclitaxel challenge measured after 72 hrs by MTT assay relative to paclitaxel alone-treated control. The class given is cell-based. To be noted: hek293, 72 h. The essentials: as §2
For data set [22] the target is unchanged. The experiment in a line: Reversal of Pgp-1-mediated multidrug resistance in human HEK293 cells overexpressing human ABCB1 assessed as potentiation of paclitaxel cytotoxicity at 1 uM treated for 2 hrs prior to paclitaxel challenge measured after 72 hrs by MTT assay relative to paclitaxel alone-treated control. To be noted: hek293, 72 h. The class given is cell-based. In outline:
as §2

A short description of data set [23]: Retardation factor of the compound using EtOAc-n-hexane at ratio of 3:2 by thin layer chromatography. Format: physicochemical.
Data set [24] has as its target T1, ATP-dependent translocase ABCB1. In words: Displacement of […] from ABCB1 (unknown origin) expressed in High Five insect cell membrane preincubated for 10 mins by autoradiography. In outline: as §4
Data set [25] in a line: Inhibition of mouse P-gp.
A short description of data set [26]: Cytotoxicity against human SW620/Ad300 cells overexpressing ABCB1 assessed as cell survival at 3 uM by MTT assay. Format: ADME, cell-based, SW-620. To be noted: SW620/Ad300 cells that overexpress ABCB1, read-out: Activity. The essentials: (§5)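 MTT survival. Cells seeded 5000–6000/well, attached 24 h at 37 °C, 5% CO2; test agent for 72 h; MTT 4 mg/mL stock added, 4 h at 37 °C; formazan dissolved in DMSO, A570 read. Four independent experiments, each in triplicate. SW620/Ad300 is the doxorubicin-selected P-gp subline of SW620; HEK293 grown in DMEM with G418 (2 mg/mL). All cells kept drug-free >2 weeks before assay.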

A short description of data set [27]: Cytotoxicity against human HEK293 cells overexpressing human ABCB1 assessed as cell survival at 3 uM by MTT assay. To be noted: HEK293 cells that overexpress human ABCB1, read-out: Activity. Format: ADME, cell-based. The essentials:
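HEK293 cells stably transfected with human ABCB1 cDNA, kept in DMEM with G418 (2 mg/mL) and drug-free for over 2 weeks. Cells seeded at 5000–6000/well, attached 24 h at 37 °C, 5% CO2, then exposed 72 h to modulator. MTT (4 mg/mL) added for 4 h, formazan dissolved in DMSO, absorbance read at 570 nm. Four independent experiments, each in triplicate.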

Data set [28] can be described thus: Cytotoxicity against human HEK293 cells assessed as cell survival at 3 uM by MTT assay. Format: cell-based. To be noted: read-out: Activity. The essentials:
as §5

Data set [29] concerns the target T1, ATP-dependent translocase ABCB1. In words: Inhibition of human P-gp.
Data set [30] is described as follows: Cytotoxicity against human SW620 cells assessed as cell survival at 3 uM by MTT assay. Format: cell-based, SW-620. To be noted: read-out: Activity. In outline: as §5

T1 sequence (P08183 whole entry): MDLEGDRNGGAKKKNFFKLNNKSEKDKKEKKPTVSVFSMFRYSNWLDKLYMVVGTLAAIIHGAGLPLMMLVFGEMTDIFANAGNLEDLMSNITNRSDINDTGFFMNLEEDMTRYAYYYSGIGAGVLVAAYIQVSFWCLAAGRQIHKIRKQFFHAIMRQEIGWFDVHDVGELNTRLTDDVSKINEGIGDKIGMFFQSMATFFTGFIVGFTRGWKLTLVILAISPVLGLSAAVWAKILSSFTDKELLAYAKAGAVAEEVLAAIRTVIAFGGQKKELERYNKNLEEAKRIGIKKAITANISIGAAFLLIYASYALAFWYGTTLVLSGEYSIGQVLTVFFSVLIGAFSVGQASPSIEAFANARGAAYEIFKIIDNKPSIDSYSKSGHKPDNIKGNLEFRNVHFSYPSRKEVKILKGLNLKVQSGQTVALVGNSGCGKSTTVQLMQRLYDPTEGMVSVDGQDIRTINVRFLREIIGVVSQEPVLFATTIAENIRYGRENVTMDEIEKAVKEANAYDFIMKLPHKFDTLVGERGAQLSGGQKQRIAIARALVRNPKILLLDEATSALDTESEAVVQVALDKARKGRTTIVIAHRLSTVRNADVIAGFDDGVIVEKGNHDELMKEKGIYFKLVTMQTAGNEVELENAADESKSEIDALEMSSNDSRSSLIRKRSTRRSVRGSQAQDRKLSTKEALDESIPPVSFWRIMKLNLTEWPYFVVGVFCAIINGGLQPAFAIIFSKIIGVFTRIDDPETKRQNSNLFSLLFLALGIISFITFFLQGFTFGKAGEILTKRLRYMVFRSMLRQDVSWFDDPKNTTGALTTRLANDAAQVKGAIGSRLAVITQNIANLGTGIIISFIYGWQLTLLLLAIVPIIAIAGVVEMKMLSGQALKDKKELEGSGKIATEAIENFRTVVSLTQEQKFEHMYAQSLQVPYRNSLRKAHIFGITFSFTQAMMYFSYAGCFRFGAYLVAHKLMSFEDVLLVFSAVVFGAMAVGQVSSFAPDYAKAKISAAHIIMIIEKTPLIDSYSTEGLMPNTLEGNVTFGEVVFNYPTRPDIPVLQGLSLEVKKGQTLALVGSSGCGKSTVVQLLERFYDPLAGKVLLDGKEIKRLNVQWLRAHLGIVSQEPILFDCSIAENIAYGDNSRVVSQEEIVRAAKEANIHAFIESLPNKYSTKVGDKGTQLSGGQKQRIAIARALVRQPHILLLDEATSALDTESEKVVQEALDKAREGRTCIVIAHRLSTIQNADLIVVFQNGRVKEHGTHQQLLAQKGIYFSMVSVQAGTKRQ

With `COc1cc(C(=O)N[C@H](c2nc(C(=O)Nc3ccccc3C(=O)c3ccccc3)cs2)C(C)C)cc(OC)c1OC`, the Ratio stood at 1 in data set [1]; 1.2 in data set [5]; 8.5 in data set [6]; 3.1 in data set [7]; 1.8 in data set [8]; 2 in data set [9]. The Ratio is 1 in data set [11]; 1 in [12]; 1.8 in [15]; 31 in data set [17]; 1 in data set [18]; 2 in data set [19]. Moreover, the figures for the Ratio in data set [21] and in data set [22] were 1 and 12.9, respectively. Moreover, the Retention_time in data set [2] turned out to be 9.4 min. The values for the IC50 in data set [3] and in [20] were 1000 nM and 720 nM, respectively. For the same molecule, the “inhibition (INH)” value in [3] (human, hela, 10 min) was “Dose-dependent effect”; in data set [20] it was 90%; in data set [24], “Dose-dependent effect”. In addition, the EC50 in [4] turned out to be 27 nM. Besides, the Activity entry in data set [4] (human) is listed as “Dose-dependent effect”. For the same molecule, the viability at 10 µM in data set [10], in data set [13], in [14] and in data set [16] was over 85% each time. Moreover, the Rf in data set [23] is recorded as 0.45.
In the case of `CC(C)[C@@H]1NC(=O)c2csc(n2)[C@H](C(C)C)NC(=O)c2csc(n2)[C@H](C(C)C)NC(=O)c2csc1n2`, the figures for the IC50 in [25] and in data set [29] were 2700 nM and 1500 nM, respectively. Besides, the viability at 3 µM in data set [26], in [27], in [28] and in [30] was over 85% each time. For the same molecule, the “inhibition (INH)” value in data set [20] is 90%; in data set [24], “Dose-dependent effect”.
